Test results from ChEMBL document CHEMBL3232816, “Substituted E-3-(3-indolylmethylene)1,3-dihydroindol-2-ones with antiproliferative activity. Study of the effects on HL-60 leukemia cells” (2014).
Activity calls are given as the source filed them. The rule behind the calls is not given here.

Tests used:
[1] = test system: HL-60; assay: Cell cycle arrest in human HL60 cells assessed as accumulation at G2-M phase at 1 uM after 24 hrs by propidium iodide staining-based flow cytometric analysis (reference value: 10.7%); type: functional
[2] = Cytotoxicity against human NSCLC cells after 48 hrs; type: functional
In short: (§1)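 NCI 60-line panel. Compounds were dissolved in DMSO and tested at five 10-fold dilutions, the highest 10^-4 M (10^-3 M where footnoted), over 48 h of incubation. The readouts were GI50, TGI and LC50 in μM, with the panel mean also given. Only compounds passing a 10^-5 M single-dose prescreen were tested; some were repeated and averaged over two experiments.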

[3] = Cytotoxicity against human breast cancer cells after 48 hrs; type: functional; settings: Cancer cell lines; in short: as §1
[4] = test system: HL-60; assay: Effect on autophagy in human HL60 cells by LC3 protein processing assay; type: functional, cell-based
[5] = test system: HL-60; assay: Cell cycle arrest in human HL60 cells assessed as accumulation at S phase at 1 uM after 24 hrs by propidium iodide staining-based flow cytometric analysis (reference value: 56.9%); type: functional
[6] = test system: HL-60; assay: Induction of apoptosis in human HL60 cells assessed as increase in oxidative stress at 1 uM after 24 hrs by DCFDA staining; type: functional, cell-based
In short: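 Intracellular peroxides in HL-60 cells treated 24 h with 1 μM compound or DMSO. Cells were loaded with 5 μM DCF-DA for 30 min at 37 °C, then DCF fluorescence was acquired by flow cytometry with logarithmic amplification. Means ± s.e.m., n=3.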

[7] = Cytotoxicity against human leukemia cells after 48 hrs; type: functional; settings: for GI50 / TGI: Leukemia cell; in short: as §1
[8] = Cytotoxicity against human colon cancer cells after 48 hrs; type: functional; settings: Cancer cell lines; for CC50: read-out: LC50 (the source's name); in short: as §1
[9] = test system: HL-60; assay: Induction of apoptosis in human HL60 cells assessed as early apoptotic cells at 1 uM after 24 hrs by annexin V-FLUOS staining-based flow cytometric analysis (reference value: 4%); type: functional
[10] = Cytotoxicity against human prostate cancer cells after 48 hrs; type: functional; settings: Cancer cell lines; for CC50: read-out: LC50 (the source's name); in short: as §1
[11] = test system: HL-60; assay: Induction of apoptosis in human HL60 cells assessed as increase in intracellular free Ca2+ level at 1 uM after 24 hrs by INDO-1/AM probe-based fluorometric analysis; type: functional, cell-based
In short: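 They were stained with 5 μM INDO-1/AM, excited at 346 nm, and emission read at 405/485 nm. Rmin came from 5 mM EDTA/EGTA plus 5 μM digitonin, Rmax from 10 mM CaCl2. Free Ca2+ was calculated with Kd […]. Means ± s.e.m., n=3.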

[12] = Cytotoxicity against human CNS cancer cells after 48 hrs; type: functional; settings: Cancer cell lines; for CC50: read-out: LC50 (the source's name); in short: as §1
[13] = Cytotoxicity against human melanoma cells after 48 hrs; type: functional; settings: Melanoma cell; in short: as §1
[14] = Cytotoxicity against human ovarian cancer cells after 48 hrs; type: functional; settings: Cancer cell lines; in short: as §1
[15] = test system: HL-60; assay: Induction of apoptosis in human HL60 cells assessed as increase in intracellular free Mg2+ level at 1 uM after 24 hrs by Mag-Fura2 probe-based fluorometric analysis; type: functional, cell-based
In short: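 They were loaded with 5 μM Mag-Fura2 for 60 min at 37 °C in the dark, washed, and held 45 min at room temperature. Emission at 510 nm was read with excitation at 335/370 nm. Rmin came from 5 mM EDTA/EGTA then 0.1% Triton X-100, Rmax from MgSO4. Free Mg2+ was calculated with Kd 2.1 mM, in triplicate.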

[16] = test system: HL-60; assay: Effect on autophagy in human HL60 cells by acridine orange staining; type: functional, cell-based
[17] = test system: HL-60; assay: Cell cycle arrest in human HL60 cells assessed as accumulation at G0-G1 phase at 1 uM after 24 hrs by propidium iodide staining-based flow cytometric analysis (reference value: 32.4%); type: functional
[18] = Cytotoxicity against human renal cancer cells after 48 hrs; type: functional; settings: Cancer cell lines; in short: as §1
[19] = test system: HL-60; assay: Cytotoxicity against human HL60 cells assessed as growth inhibition at 1 uM measured up to 48 hrs; type: functional, cell-based
In short: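 HL-60 cells, RPMI 1640 with 10% fetal calf serum and 2 mM glutamine, 37 °C, 5% CO2. Cells received 1 μM compound diluted from a 10 mmol/L DMSO stock; controls got equal DMSO. Viable cells were counted daily to follow total cell number. Means ± s.e.m. of three determinations.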

[20] = test system: HL-60; assay: Induction of apoptosis in human HL60 cells assessed as increase in caspase proteolytic activity using DEVD as substrate at 1 uM after 24 hrs by fluorometric analysis; type: functional, cell-based
In short: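 After 24 h exposure of HL-60 cells to 1 μM compound or DMSO vehicle, DEVD-hydrolysing caspase (DEVDase) activity was measured fluorometrically in cell extracts. Means ± s.e.m. of three determinations.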

Row | Structure (SMILES) | GI50 [2] | LC50 [2] | TGI [2] | GI50 [3] | TGI [3] | GI50 [7] | TGI [7] | GI50 [8] | TGI [8] | CC50 [8] | GI50 [10] | TGI [10] | CC50 [10] | GI50 [12] | GI50 [13] | TGI [13] | GI50 [14] | TGI [14] | GI50 [18] | TGI [18] | also measured
1 | COc1ccc(CCn2c(Cl)c(/C=C3/C(=O)Nc4ccccc43)c3ccccc32)cc1 | 430 nM | 74.1 µM | 15.1 µM | 320 nM | 6.31 µM | 350 nM | 15.5 µM | 280 nM | 1.82 µM | 52.5 µM | 350 nM | 19.5 µM | 55 µM | 340 nM | 460 nM | 9.12 µM | 340 nM | 13.5 µM | 480 nM | 18.6 µM | Activity [1]: 69.3%; Activity [4]: Active; Activity [5]: 14%; Activity [6]: Active; Activity [9]: 50%; Activity [11]: Active; TGI [12]: 8.32 µM; CC50 [12]: 58.9 µM; LC50 [13]: 63.1 µM; LC50 [14]: 69.2 µM; Activity [15]: Active; Activity [16]: Active; Activity [17]: 16.7%; LC50 [18]: 72.4 µM; growth inhibition (GI) [19]: Active; Activity [20]: Active
2 | COc1ccc2c(c1)/C(=C\c1c(OC)n(-c3ccccc3)c3ccccc13)C(=O)N2 | 2510 nM | 63.1 µM | 17.4 µM | 630 nM | 7.24 µM | 760 nM | 4.47 µM | 1740 nM | 11 µM | 42.7 µM | 2630 nM | 13.2 µM | 52.5 µM | 980 nM | 2400 nM | 17 µM | 2000 nM | 17.4 µM | 2290 nM | 17.4 µM | CC50 ([3]; read-out: LC50 (the source's name)): 47.9 µM; LC50 (concentration giving 50% net cell kill) [7]: 58.9 µM; TGI [12]: 9.55 µM; CC50 [12]: 38.9 µM; LC50 [13]: 50.1 µM; LC50 [14]: 66.1 µM; LC50 [18]: 63.1 µM
3 | COc1ccc2c(c1)/C(=C\c1c(Cl)n(C/C=C/c3ccccc3)c3ccccc13)C(=O)N2 | 2240 nM |  | 37.1 µM | 1860 nM | 36.3 µM | 2000 nM |  | 1320 nM | 21.9 µM |  | 2090 nM | 16.2 µM |  | 2040 nM | 2400 nM | 38.9 µM | 2090 nM | 41.7 µM | 1910 nM | 30.2 µM | 
